The test system of series [1] is Tau phosphorylation at S202/T205. Nature of the series: Immunohistochemistry. The conditions noted are these: stereotactic injection, 72 hours, versus contralateral control. Format: in vivo, mouse.
Series [2] relates to sarkosyl-insoluble Tau. Nature of the series: Sarkosyl fractionation of primary neurons, Tau immunoblot. It is filed as cell-based, mouse. Conditions: 12 hours; for Tau aggregation (sarkosyl-insoluble Tau) in primary neurons: Epoxomicin, MG132, iBEp 1 μM, Leupeptin 20 μM every two hours; for sarkosyl-insoluble Tau in primary WT mouse neurons: iBEp 1 μM, IgG-Epox […]. (A western blot detects proteins with antibodies after separation by electrophoresis.)

For series [3], the system named is Tau phosphorylation at S202/T205. Nature of the series: Immunocytochemistry for phosphorylated Tau in primary neurons. Format: cell-based, mouse. The conditions noted are these: primary hTau-KI hippocampal neurons, 12 hours.
In another series the test system is primary mouse neurons. Nature of the series: Intracellular metabolite extraction from treated neurons. The conditions noted are these: DIV14 cortical neurons, extracted intracellular metabolites, 1 pg limit of detection. Format: in vitro ADME.
For series [4], the target named is catalytic proteasome subunits (Mus musculus, UniProt O55234+P70195+Q60692). It is filed as binding. Conditions: for targets bound (streptavidin enrichment / biotin pull-down, LC/MS): primary mouse neurons and mouse brain, Table S1.
In a further series the test system is Tau phosphorylation. Kind of series: Quantitative phosphoproteomics of treated primary neurons. Format: cell-based. Conditions: primary mouse neurons; sites correspond to human S202, T205, T217, S404.
In series [5] the test system is Tau paired helical filaments. Nature of the series: Electron microscopy of sarkosyl-insoluble fractions of injected hippocampi. Conditions: hTau-KI mice, 72 hours after injection. Format: in vivo, mouse.
The subject of series [6] is sarkosyl-insoluble Tau. Nature of the series: Sarkosyl fractionation of hippocampi after stereotactic injection. It is filed as in vivo, mouse.
Series [7] in a line: In vivo hippocampal injection dose-ranging. On the set-up: species or system mouse.
The test system of series [8] is intracellular ubiquitin conjugates and p62. Kind of series: Immunoblots of ubiquitin conjugates and p62 in primary neurons. It is filed as cell-based, mouse. Conditions: primary WT neurons, immunoblot.
The subject of series [9] is ubiquitin-proteasome reporter GFPu in primary hippocampal neurons. Kind of series: GFPu degradation assay. Format: cell-based, mouse. The conditions noted are these: DIV14 primary neurons, 1 μM, 12-hour incubation. Put shortly:
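Primary hippocampal neurons on coverslips co-transfected at DIV7 or DIV8 with Ub-G76V-GFP (0.5 μg/coverslip) and mCherry (0.1 μg/coverslip) using lipofectamine 2000, 4 h at 37 °C. At DIV14, 1 μM test compound for 12 h, then fixed and processed for immunocytochemistry. GFP+ cells counted per 100 cells; n=6 regions imaged per replicate, N=3 biological replicates.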

Series [10] concerns β-sheet containing aggregates. Nature of the series: Thioflavin S staining after stereotactic hippocampal injection. It is filed as in vivo, mouse. Conditions: hTau-KI mice, 72 hours, relative to contralateral controls.
A further series has as its target Proteasome subunit β5 (Homo sapiens, UniProt P28074). Nature of the series: Proteasome subunit β5 activity assay. Format: biochemical.
The subject of series [11] is surface Lrp1, GluR1 and neuroproteasomes. Nature of the series: Surface biotinylation of primary neurons treated with RAP. Format: cell-based. Conditions: primary mouse neurons. In a few lines: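 Neurons were washed in cold PBSCM pH 8.0 and labelled with 0.5 mg/mL Sulfo-NHS-LC-Biotin in PBSCM, 4°C for 10 min. Labelling quenched with 50 mM glycine, two 10-min incubations at 4°C.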

Series [12] deals with neuroproteasome activity and sarkosyl-insoluble Tau. It is filed as cell-based, mouse. The conditions noted are these: primary WT neurons treated with RAP and a dose curve of iBEp.

We go through five molecules from paper PMC13334530 (Nature neuroscience, 2026).

Consider `CC[C@H](C)[C@H](NC(=O)[C@H]([C@@H](C)CC)N(C)C(C)=O)C(=O)N[C@H](C(=O)N[C@@H](CC(C)C)C(=O)[C@@]1(C)CO1)[C@@H](C)O` [Epoxomicin, reference compound], for which the “Tau phosphorylation at S202/T205 (AT8) in hippocampi of hTau-KI mice” value in series [1] is “No Tau S202/T205 phosphorylation was detectable”. Besides, the “Tau aggregation (sarkosyl-insoluble Tau) in primary neurons” value (from here on “Tau aggregation (sarkosyl-insoluble Tau)”) in the series on sarkosyl-insoluble Tau [2] is recorded as “does not”. Further, the “Tau phosphorylation at S202/T205 in primary neurons” value in series [3] is on record as “No Tau S202/T205 phosphorylation was detectable”. Besides, the “permeability into primary mouse neurons by LC/MS-based metabolite profiling” value in the series with primary mouse neurons is reported as “peak in Epox treated cells corresponds to Epoxomicin”.
Turning to Biotin-PEG24-Epoxomicin [iBEp], the “targets bound (streptavidin enrichment / biotin pull-down, LC/MS)” value in series [4] is listed as “selectively targets catalytic proteasome subunits”. Also, the “bands differentially labeled versus DMSO (streptavidin blot)” value in [4] (primary neurons treated 12 hours) is reported as “only three bands differentially labeled”. In the series on Tau phosphorylation, the “Tau phosphorylation sites with time-dependent increase, of identified sites” value was 4 of 26. Moreover, the “Tau phosphorylation at S202/T205 (AT8) in hippocampi of hTau-KI mice” value in series [1] was “significantly elevated”. For the same molecule, the “Tau aggregation (sarkosyl-insoluble Tau)” value with sarkosyl-insoluble Tau [2] is on record as “induces Tau aggregation”. Also, the “sarkosyl-insoluble Tau in primary WT mouse neurons” value in the series on sarkosyl-insoluble Tau [2] (immunoblot) was “significant increase”. Besides, the “filaments in sarkosyl-insoluble fractions by negative stain EM” value in [5] is “Twisted filaments which resembled paired helical filaments (PHFs) were readily apparent”. Also, the “Tau phosphorylation at S202/T205 in primary neurons” value in [3] is “significantly elevated”. For the same molecule, the “sarkosyl-insoluble Tau in hippocampi from hTau-KI mice” value in the series on sarkosyl-insoluble Tau [6] (2 μL of 6.4 μM into CA1, 72 hours, contralateral IIT-PEG24-Biotin, N=6) is “significant increase”. Also, in the series with sarkosyl-insoluble Tau [6] (stereotactic injection, contralateral DMSO, N=3), the “sarkosyl-insoluble Tau signal in hippocampi from Tau-KO mice” value is given as “no detectable signal”. Also, in series [7] (6.4 μM), the “adverse physiological effects at selected concentration” value is “without causing observable adverse physiological effects” and the “inhibition of membrane-fraction proteasomes in vivo” value was “detectable inhibition of membrane-fraction proteasomes”. The “concentration inducing seizure activity” value in series [7] (2 μL, mice) is “exceeding 12 μM”. Also, the “increase of total intracellular ubiquitin conjugates or p62 levels” value in [8] is given as “lack of both markers”. Further, in series [9], the “accumulation of the ubiquitin-proteasome reporter GFPu” value is reported as “did not cause accumulation”. Further, the “ThioS staining in CA1 region of hippocampi” value in series [10] is “strong increase”.
Consider Biotin-PEG24-IleIleThr, for which the “sarkosyl-insoluble Tau in primary WT mouse neurons” value in the series on sarkosyl-insoluble Tau [2] (immunoblot) was “No such signal”.
In the case of Sulfo-MG132 [SulfoMG], in series [4], the “targets bound (streptavidin enrichment / biotin pull-down, LC/MS)” value is “the catalytic proteasome subunits as well as some off-targets of MG132”. Further, the “sarkosyl-insoluble hTau in primary hTau-KI neurons” value in the series with sarkosyl-insoluble Tau [2] (1 μM, immunoblot) is “induces similar partitioning of hTau into the sarkosyl-insoluble fraction as iBEp”. The “Tau aggregation (sarkosyl-insoluble Tau)” value with sarkosyl-insoluble Tau [2] is recorded as “induces Tau aggregation”. In addition, the “activity as proteasome inhibitor” value on Proteasome subunit β5 (dose curve, Suc-LLVY-AMC (Extended Data Fig. 3g)) is given as “active”. For the same molecule, on Proteasome subunit β5 (proteasome, calpain and cathepsin L activity assays (Extended Data Fig. 3g,h)), the “potency relative to MG132” value is listed as “less potent than MG132”.

B1: RAP: pan-ApoE receptor antagonist, Receptor-associated protein (protein, UniProt P30533 35-357, looked up)
Alpha-2-macroglobulin …: YSREKNQPKPSPKRESGEEFRMEKLNQLWEKAQRLHLPPVRLAELHADLKIQERDELAWKKLKLDGLDEDGEKEARLIRNLNVILAKYGLDGKKDARQVTSNSLSGTQEDGLDDPRLEKLWHKAKTSGKFSGEELDKLWREFLHHKEKVHEYNVLLETLSRTEEIHENVISPSDLSDIKGSVLHSRHTELKEKLRSINQGLDRLRRVSHQGYSTEAEFEEPRVIDLWDLAQSANLTDKELEAFREELKHFEAKIEKHNHYQKQLEIAHEKLRHAESVGDGERVSRSREKHALLEGRTKELGYTVKKHLQDLSGRISRARHNEL
Consider B1, for which, in series [11], the “surface GluR1” value was “without modifying”, the “surface abundance of neuroproteasomes” value is “reduced” and the “surface localization of Lrp1” value is recorded as “rapidly decreased”. The “susceptibility of neurons to Tau aggregation” value in series [12] is “renders neurons more susceptible to Tau aggregation”.
